According to ChEMBL document CHEMBL4814059, “Redefining the Histone Deacetylase Inhibitor Pharmacophore: High Potency with No Zinc Cofactor Interaction” (ACS Med Chem Lett, 2021):
Active and inactive are the calls of the source. The calls are words filed in the database; no cut-off is given here.

Assays:
[1] = target: Histone deacetylase 1 (Homo sapiens, UniProt Q13547); assay: Inhibition of recombinant human C-terminal FLAG-tagged HDAC1 expressed in human HEK293F cells using Fluor-de-lys substrate as substrate incubated for 3 hrs followed by substrate addition and measured after 60 mins by fluorescence based assay
[2] = target: Histone deacetylase 2 (Homo sapiens, UniProt Q92769); assay: Inhibition of recombinant human C-terminal FLAG-tagged HDAC2 expressed in human HEK293F cells using Fluor-de-lys substrate as substrate incubated for 3 hrs followed by substrate addition and measured after 60 mins by fluorescence based assay
[3] = target: T1, Histone deacetylase 3 (Homo sapiens, UniProt O15379); assay: Inhibition of recombinant human FLAG-tagged HDAC3 expressed in human HEK293F cells co-expressing His6-tagged SMRT (1 to 899 residues) using Fluor-de-lys substrate as substrate incubated for 3 hrs followed by substrate addition and measured after 60 mins by fluorescence based assay
[4] = target: T2, Class 1 histone deacetylase (Homo sapiens, UniProt Q13547+O15379+Q92769+Q9BY41); format: tissue-based; settings: 2c4
[5] = target: T3, Nuclear receptor subfamily 1 group I member 2 (Homo sapiens, UniProt O75469); assay: Activation of PXR (unknown origin) expressed in human DPX2 cells co-expressing luciferase gene under control of CYP3A4 promoter assessed as induction of CYP3A4 transcriptional activity incubated for overnight by luminescence based analysis; format: ADME, cell-based
T3 sequence (O75469 whole entry): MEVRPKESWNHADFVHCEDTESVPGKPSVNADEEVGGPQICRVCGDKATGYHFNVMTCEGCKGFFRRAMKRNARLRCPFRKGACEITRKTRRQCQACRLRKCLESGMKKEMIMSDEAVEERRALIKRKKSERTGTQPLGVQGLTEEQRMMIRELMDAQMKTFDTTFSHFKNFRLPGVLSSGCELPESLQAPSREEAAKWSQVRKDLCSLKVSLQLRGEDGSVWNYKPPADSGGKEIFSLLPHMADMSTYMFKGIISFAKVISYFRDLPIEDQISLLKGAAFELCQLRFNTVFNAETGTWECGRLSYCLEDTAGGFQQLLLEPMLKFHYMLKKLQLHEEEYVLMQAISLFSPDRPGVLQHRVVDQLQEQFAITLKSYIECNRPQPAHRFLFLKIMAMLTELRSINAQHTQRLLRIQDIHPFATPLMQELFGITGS

[6] = target: Cytochrome P450 2C9 (Homo sapiens, UniProt P11712); assay: Inhibition of CYP2C9 in human liver microsomes assessed as reduction in 4'-hydroxy diclofenac level using diclofenac as substrate incubated for 10 mins by LC-MS/MS analysis; format: ADME
[7] = Genotoxicity in Salmonella typhimurium TA1535 in presence of liver S9 fraction by Ames test; format: toxicity, subcellular; settings: salmonella enterica subsp. enterica serovar typhimurium
Method in brief: (§1)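 Exploratory, non-GLP Ames mutagenicity test run on a 3-strain panel.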

[8] = Genotoxicity in Salmonella typhimurium TA98 in presence of liver S9 fraction by Ames test; format: toxicity, subcellular; settings: salmonella enterica subsp. enterica serovar typhimurium; method in brief: as §1
[9] = Genotoxicity in Salmonella typhimurium TA100 in presence of liver S9 fraction by Ames test; format: toxicity, subcellular; settings: salmonella enterica subsp. enterica serovar typhimurium; method in brief: as §1
[10] = target: T1, Histone deacetylase 3; assay: Inhibition of recombinant human FLAG-tagged HDAC3 expressed in human HEK293F cells co-expressing His6-tagged SMRT (1 to 899 residues) assessed as fast-on/fast-off kinetics inhibition using Fluor-de-lys substrate as substrate by fluorescence based analysis
[11] = target: T1, Histone deacetylase 3; assay: Inhibition of recombinant human FLAG-tagged HDAC3 expressed in human HEK293F cells co-expressing His6-tagged SMRT (1 to 899 residues) assessed as rapid dissociation inhibition using Fluor-de-lys substrate as substrate measured after compound dilution by jump dilution based analysis
[12] = Fraction unbound in rat plasma; format: ADME, cell-free
[13] = target: T2, Class 1 histone deacetylase; assay: Inhibition of class 1 HDAC in human Jurkat 2C4 model of HIV latency assessed as reactivation of HIV latency incubated for 18 to 24 hrs in presence of 5% heat inactivated NHS by Steady-Glo luciferase assay; format: tissue-based
[14] = target: T2, Class 1 histone deacetylase; assay: Inhibition of class 1 HDAC in quiescent human primary T-cell model of VSV-G pseudotyped HIV-1 latency assessed as reactivation of HIV latency incubated for 24 hrs in presence of 10% FBS by NanoGlo luciferase assay; format: tissue-based
[15] = Plasma clearance in Wistar Han rat; format: ADME
[16] = Half life in Wistar Han rat; format: ADME; settings: in vivo
[17] = Oral bioavailability in Wistar Han rat; format: ADME, organism-based; settings: in vivo
[18] = target: 5-hydroxytryptamine receptor 2B (Homo sapiens, UniProt P41595); assay: Inhibition of human 5HT2B receptor
Method in brief: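 Off-target selectivity screen of 115 receptor, enzyme and transporter binding and biochemical assays. Compound tested in duplicate at 10 μM.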

[19] = target: T2, Class 1 histone deacetylase; assay: Ratio of IC50 for inhibition of class 1 HDAC in human Jurkat 2C4 model of HIV latency in presence of 5% heat inactivated NHS to IC50 for inhibition of class 1 HDAC in human Jurkat 2C4 model of HIV latency in presence of 0.1% heat inactivated NHS by Steady-Glo luciferase assay
Method in brief: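 Latent HIV luciferase-reporter Jurkat cells were treated with compound and latency reversal was read as increased luminescence. […] Values are means of at least two measurements.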

T1 sequence (O15379 whole entry, the tested form may be a part): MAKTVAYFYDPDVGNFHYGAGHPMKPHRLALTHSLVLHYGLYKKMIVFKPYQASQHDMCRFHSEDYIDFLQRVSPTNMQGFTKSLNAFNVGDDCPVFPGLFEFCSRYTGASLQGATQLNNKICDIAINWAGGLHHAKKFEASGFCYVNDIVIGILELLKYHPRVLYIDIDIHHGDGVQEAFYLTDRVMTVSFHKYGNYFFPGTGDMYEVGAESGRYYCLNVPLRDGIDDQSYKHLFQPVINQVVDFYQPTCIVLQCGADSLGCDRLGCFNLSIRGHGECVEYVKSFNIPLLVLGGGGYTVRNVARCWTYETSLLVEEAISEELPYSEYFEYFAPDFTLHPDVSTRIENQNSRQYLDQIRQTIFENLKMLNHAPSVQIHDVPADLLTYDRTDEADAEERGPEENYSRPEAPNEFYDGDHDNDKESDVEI
Sequence of Histone deacetylase 1 (Q13547 whole entry): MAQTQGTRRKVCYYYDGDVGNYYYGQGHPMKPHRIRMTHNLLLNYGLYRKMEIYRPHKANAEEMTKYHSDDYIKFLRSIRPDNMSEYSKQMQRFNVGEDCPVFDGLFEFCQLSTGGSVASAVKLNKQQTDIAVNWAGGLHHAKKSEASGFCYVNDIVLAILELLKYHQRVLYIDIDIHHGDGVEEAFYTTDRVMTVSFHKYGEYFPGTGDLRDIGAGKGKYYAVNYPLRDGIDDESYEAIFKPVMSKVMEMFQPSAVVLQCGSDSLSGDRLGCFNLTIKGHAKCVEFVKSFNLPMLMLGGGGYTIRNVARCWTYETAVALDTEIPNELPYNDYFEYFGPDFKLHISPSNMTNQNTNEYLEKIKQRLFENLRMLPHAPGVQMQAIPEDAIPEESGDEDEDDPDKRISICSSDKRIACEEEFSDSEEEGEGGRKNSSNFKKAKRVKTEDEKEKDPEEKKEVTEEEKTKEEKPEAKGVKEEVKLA
Sequence of Cytochrome P450 2C9 (P11712 whole entry): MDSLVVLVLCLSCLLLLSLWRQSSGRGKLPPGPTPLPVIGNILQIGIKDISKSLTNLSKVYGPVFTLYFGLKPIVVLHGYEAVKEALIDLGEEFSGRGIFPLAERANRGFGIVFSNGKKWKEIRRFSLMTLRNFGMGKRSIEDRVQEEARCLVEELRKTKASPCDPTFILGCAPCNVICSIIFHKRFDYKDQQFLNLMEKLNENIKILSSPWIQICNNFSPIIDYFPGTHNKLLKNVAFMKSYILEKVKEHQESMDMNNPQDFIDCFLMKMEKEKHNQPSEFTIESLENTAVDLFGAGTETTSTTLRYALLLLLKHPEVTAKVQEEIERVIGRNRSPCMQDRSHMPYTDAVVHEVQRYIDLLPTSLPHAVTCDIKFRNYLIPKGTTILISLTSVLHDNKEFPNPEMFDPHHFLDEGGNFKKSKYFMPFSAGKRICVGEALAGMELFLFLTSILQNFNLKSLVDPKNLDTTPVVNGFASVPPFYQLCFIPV
Sequence of Histone deacetylase 2 (Q92769 whole entry, the tested form may be a part): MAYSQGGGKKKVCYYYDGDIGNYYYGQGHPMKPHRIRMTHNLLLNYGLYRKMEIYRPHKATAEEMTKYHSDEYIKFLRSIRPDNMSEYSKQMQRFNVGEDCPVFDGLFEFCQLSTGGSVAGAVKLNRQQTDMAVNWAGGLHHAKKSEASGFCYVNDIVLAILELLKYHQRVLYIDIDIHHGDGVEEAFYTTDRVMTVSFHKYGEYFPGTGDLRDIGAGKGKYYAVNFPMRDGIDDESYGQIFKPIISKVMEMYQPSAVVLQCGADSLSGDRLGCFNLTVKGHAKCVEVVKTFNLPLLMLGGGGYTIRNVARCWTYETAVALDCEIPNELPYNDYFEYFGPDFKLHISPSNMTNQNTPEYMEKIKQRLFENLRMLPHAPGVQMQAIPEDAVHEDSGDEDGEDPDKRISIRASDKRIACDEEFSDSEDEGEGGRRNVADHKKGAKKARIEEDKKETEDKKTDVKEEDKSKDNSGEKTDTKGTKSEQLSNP
T2 sequence (O15379 whole entry, looked up): as the sequence (O15379 whole entry, the tested form may be a part) above
T2 sequence (Q13547 whole entry, looked up): as the sequence (Q13547 whole entry) above
T2 sequence (Q92769 whole entry, looked up): as the sequence (Q92769 whole entry, the tested form may be a part) above
T2 sequence (Q9BY41 whole entry, looked up): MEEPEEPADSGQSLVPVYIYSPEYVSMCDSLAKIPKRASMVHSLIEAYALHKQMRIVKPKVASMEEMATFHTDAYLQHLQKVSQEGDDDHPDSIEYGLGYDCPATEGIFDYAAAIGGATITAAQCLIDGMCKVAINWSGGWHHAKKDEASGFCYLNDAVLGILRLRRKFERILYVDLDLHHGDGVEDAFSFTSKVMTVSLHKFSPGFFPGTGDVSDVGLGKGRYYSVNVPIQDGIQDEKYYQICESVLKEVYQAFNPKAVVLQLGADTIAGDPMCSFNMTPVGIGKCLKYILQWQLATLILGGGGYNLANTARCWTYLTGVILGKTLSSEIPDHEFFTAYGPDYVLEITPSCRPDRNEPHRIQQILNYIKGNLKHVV
Sequence of 5-hydroxytryptamine receptor 2B (P41595 whole entry): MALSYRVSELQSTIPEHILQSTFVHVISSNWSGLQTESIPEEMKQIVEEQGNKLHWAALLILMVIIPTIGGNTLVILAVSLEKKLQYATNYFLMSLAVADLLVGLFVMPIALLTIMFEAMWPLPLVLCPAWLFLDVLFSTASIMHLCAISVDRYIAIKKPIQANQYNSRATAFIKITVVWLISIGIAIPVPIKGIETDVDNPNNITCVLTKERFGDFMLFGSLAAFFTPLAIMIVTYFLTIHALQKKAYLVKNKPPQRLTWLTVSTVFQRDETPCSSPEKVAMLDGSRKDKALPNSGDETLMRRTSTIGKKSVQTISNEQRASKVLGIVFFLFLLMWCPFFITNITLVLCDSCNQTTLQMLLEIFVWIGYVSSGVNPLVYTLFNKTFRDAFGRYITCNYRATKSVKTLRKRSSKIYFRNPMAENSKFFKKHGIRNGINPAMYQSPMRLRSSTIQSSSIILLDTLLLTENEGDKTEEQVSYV

Structure (SMILES) | IC50 [1] | IC50 [2] | IC50 [3] | IC50 [4] | EC50 [5] | IC50 [6] | Fu [12] | also measured
CCCC[C@H](NC(=O)Cc1c[nH]c2ccc(OC)cc12)c1ncc(-c2cc3ccccc3nc2OC)[nH]1 | 250 nM | 500 nM | 360 nM | 860 nM | 2500 nM | 1600 nM |  | 
CCCC[C@H](NC(=O)Cc1c[nH]c2ccccc12)c1ncc(-c2cc3ccccc3nc2OC)[nH]1 | 770 nM | 2700 nM | 340 nM | 40000 nM | 4400 nM | 3400 nM |  | 
CC[C@H](NC(=O)C1CN(C)C1)c1ncc(-c2cc3ccccc3nc2OC)[nH]1 | 23000 nM | > 50000 nM | 28000 nM | > 40000 nM |  |  |  | 
CCCC[C@H](NC(=O)C1CN(C)C1)c1ncc(-c2cc3ccccc3nc2OC)[nH]1 | 280 nM | 750 nM | 160 nM | 17000 nM | > 30000 nM | 50000 nM |  | Activity [7]: Non-Toxic; Activity [8]: Non-Toxic; Activity [9]: Non-Toxic; inhibition [10]: Active; inhibition [11]: Active
CCCC[C@H](NC(=O)[C@H](CN)c1c(C)[nH]c2ccc(O)cc12)c1ncc(-c2cc3ccccc3nc2OC)[nH]1 | 2 nM | 5 nM | 4.7 nM | 1300 nM | > 30000 nM | > 50000 nM | < 0.0001 | IC50 [13]: 7400 nM; IC50 [14]: 4500 nM
CCCCC[C@H](NC(=O)C1CN(C)C1)c1ncc(-c2cc3ccccc3nc2OC)[nH]1 | 4700 nM | > 17000 nM | 3500 nM | > 40000 nM |  |  |  | 
COc1nc2ccccc2cc1-c1cnc([C@H](C)NC(=O)C2CN(C)C2)[nH]1 | > 50000 nM | > 50000 nM | > 50000 nM | > 40000 nM |  |  |  | 
CCCC[C@H](NC(=O)[C@H](C)c1c(C)[nH]c2ccc(O)cc12)c1ncc(-c2cc3ccccc3nc2OC)[nH]1 | 37 nM | 87 nM | 55.2 nM | 240 nM | 1900 nM | 2500 nM | 0.0006 | Activity [7]: Non-Toxic; IC50 [13]: 3200 nM; IC50 [14]: 2100 nM; Activity [8]: Non-Toxic; Activity [9]: Non-Toxic; clearance [15]: 25 mL/min/kg; half-life [16]: 1.2 h; F [17]: 26%; IC50 [18]: < 1000 nM; inhibition [10]: Active; inhibition [11]: Active; Ratio IC50 [19]: 10
COc1nc2ccccc2cc1-c1cnc(CNC(=O)C2CN(C)C2)[nH]1 |  | > 50000 nM | 15000 nM |  |  |  |  | 
CCCCCCCC[C@H](NC(=O)C1CN(C)C1)c1ncc(-c2cc3ccccc3nc2OC)[nH]1 | 18000 nM | > 50000 nM | 5200 nM | > 40000 nM |  |  |  | 
CCC(=O)CCCCC[C@H](NC(=O)C1CN(C)C1)c1ncc(-c2cc3ccccc3nc2OC)[nH]1 |  |  |  |  |  |  | 0.0574 | 
CCCC[C@H](NC(=O)[C@H](CN)c1c(C)[nH]c2ccc(OC)cc12)c1ncc(-c2cc3ccccc3nc2OC)[nH]1 |  |  |  |  |  |  | < 0.0001 | 
CCCC[C@H](NC(=O)[C@H](C)c1c(C)[nH]c2ccc(OC)cc12)c1ncc(-c2cc3ccccc3nc2OC)[nH]1 | 47 nM | 120 nM | 210 nM | 300 nM | 2900 nM | 2900 nM |  | 
CCC[C@H](NC(=O)C1CN(C)C1)c1ncc(-c2cc3ccccc3nc2OC)[nH]1 | 390 nM | 3400 nM | 300 nM | 11000 nM |  |  |  | 
O=C(/C=C/c1cccc(S(=O)(=O)Nc2ccccc2)c1)NO [BELINOSTAT] |  |  |  |  |  |  | 0.138 | 
O=C(CCCCCCC(=O)Nc1ccccc1)NO [VORINOSTAT] |  |  |  |  |  |  | 0.75 | 
